# An excerpt weighted towards active compounds, which were near 1.5% of everything screened.
# CHT inh: inhibitors of human choline transporter CHT; High affinity choline transporter 1 (Homo sapiens), Q9GZV3; CHT-expressing cells, membrane potential dye, choline response; active compounds read low; B-score at 10 µM; 0.86% of 310,000 active; AID 488975, 2010;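 active = B-score over 3 SD under the library average, and starting fluorescence ratio not unusually high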;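 also: choline stimulus applied at its EC90 after an EC20 pre-addition; B-score computed on integrated fluorescence ratio after choline addition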
# Target sequence (Q9GZV3 whole entry, looked up): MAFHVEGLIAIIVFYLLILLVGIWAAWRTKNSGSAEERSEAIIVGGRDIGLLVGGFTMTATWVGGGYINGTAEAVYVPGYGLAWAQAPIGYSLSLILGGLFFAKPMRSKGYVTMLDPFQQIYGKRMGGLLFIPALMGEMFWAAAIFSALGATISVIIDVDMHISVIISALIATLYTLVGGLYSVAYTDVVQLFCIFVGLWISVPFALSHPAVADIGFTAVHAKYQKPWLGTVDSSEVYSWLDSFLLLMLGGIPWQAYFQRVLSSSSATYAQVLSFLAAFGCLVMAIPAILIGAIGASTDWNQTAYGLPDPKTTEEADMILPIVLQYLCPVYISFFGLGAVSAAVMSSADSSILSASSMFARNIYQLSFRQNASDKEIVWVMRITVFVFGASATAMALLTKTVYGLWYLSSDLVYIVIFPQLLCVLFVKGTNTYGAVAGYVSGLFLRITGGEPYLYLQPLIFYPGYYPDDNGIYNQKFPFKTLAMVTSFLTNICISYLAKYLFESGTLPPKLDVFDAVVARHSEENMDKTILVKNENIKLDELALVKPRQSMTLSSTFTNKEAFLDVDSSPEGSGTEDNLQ
# VLA-4 inh: inhibition in human VLA-4 binding assay, primary screen, VLA-4 allosteric modulator project, MLPCN library, flow cytometry, VLA-4 expressing cells. Integrin alpha-4 (Homo sapiens), P13612. ligand binding flow cytometry. inhibition, % (about 7 µM as worked out from the volumes in the protocol). 0.2% of 330,000 active; in the data active = inhibition above about 50%
# T cell HTS: modulators of CD8 T cell-vesicle binding, primary screen, mouse 2C CD8+ T cells, flow cytometry | 0.068% of 330,000 active | 2C CD8+ T cell-vesicle binding; active compounds read low | response (vesicle binding), % at 7 µM;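 active = response, share of CD8 T cells binding vesicles, and their 90th percentile fluorescence all below set limits, cut at about 80% in these data, passing the limit was not always enough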;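 also: values below 100% mean blocked vesicle binding to the CD8+ T cells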
#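 Read-out – percent CD8+ FL2 mean versus row control · System – murine 2C transgenic CD8+ T lymphocytes · Times – 1.5 h cell–vesicle binding at 37 °C, then 20 min icy labelling · Control set – naked vesicles low, QL9 vesicles with vehicle high · Detection – cytometric PE anti-B7-1 and Alexa647 anti-CD8 signals after 1% paraformaldehyde fixation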
# CHT allo act: CHT positive allosteric modulators, primary screen, cell-based, membrane potential dye, choline EC20. High affinity choline transporter 1 (Homo sapiens), Q9GZV3. CHT-expressing cells; active compounds read high; LV-AA mutant CHT in HEK293 cells. AID 488977, 2010. B-score at 10 µM. 0.49% of 310,000 active;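 active = initial fluorescence not abnormally high and integrated response B-score, plate-corrected, over 3 SD above library mean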
# CHT activ conf: CHT activators, confirmation, cell-based, membrane potential dye, duplicate | activation, % at 10 µM | 91% of 2,500 active | shares compounds with CHT allo act | CHT-expressing cells, membrane potential dye fluorescence (FDSS); % of choline EC20–EC90 response window; HEK293 expressing CHT LV-AA mutant; choline added at its EC20;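 active = primary screen active, with duplicate mean activation above negative control mean plus 3 SD, cut at about 11% in these data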
# HEK293 MP dye: membrane potential response in parental HEK293 cells, counter-screen for CHT activator project, cell-based, membrane potential dye; 62% of 2,500 active; ratio readout change at 10 µM, hits read low; membrane potential dye fluorescence (FDSS); measured after EC20 choline addition; shares compounds with CHT allo act;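 active = duplicate-averaged ratio beyond 3 SD from buffer wells, up or down, though filed actives are nearly all decreases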
# * hit, by the source's call; i = inactive; . = no result given.
SMILES,CHT inh,VLA-4 inh,T cell HTS,CHT allo act,CHT activ conf,HEK293 MP dye
CN(Cc1cccc2ccccc12)C(=O)c1cc(COc2c(F)cccc2F)on1,i,0.0,280.9,i,40.1*,i
CCn1cc(C(=O)OCC(=O)Nc2c(C)n(C)n(-c3ccccc3)c2=O)c(=O)c2ccc(C)nc21,i,-8.2,463.6,11.2*,78.5*,-72*
CC1(C(=O)NCCCN2CCOCC2)Oc2cccnc2NC1=O (centres undefined),i,0.7,205.0,i,.,.
Cc1cc(=O)oc2cc(OCCCC[n+]3ccccc3)ccc12,i,10.8,459.8,i,62.2*,-38.4*
CCN(CC)C(=O)COc1ccc2c3c(c(=O)oc2c1C)CCCC3,i,11.1,198.5,i,.,.
CCn1c(C)[n+](CCOCC[n+]2c(C)n(CC)c3cc(Cl)c(Cl)cc32)c2cc(Cl)c(Cl)cc21,i,25.2,479.0,6.69*,30.9*,-48.6*
COc1ccc(C(=O)NNC(=O)c2ccccc2[N+](=O)[O-])cc1[N+](=O)[O-],i,11.9,210.1,i,.,.
COc1ccc(S(=O)(=O)N2CCCCCC2)cc1C(=O)N1CCCC(C(F)(F)F)C1 (centres undefined),i,9.6,333.0,10.3*,15.1*,i
CCN(CC)c1nc(N2CCN(CCO)CC2)nc2ccccc12,i,4.1,0.0,i,.,.
Cc1cc(N2CCN(C)CC2)nc2ccc(NC(=O)c3ccc(Br)o3)cc12,i,-17.5,510.2,i,43.7*,-29.6*
CC1(C)Cc2c(sc3c2C2=NCCN2C=N3)CO1,i,-7.5,229.1,9.31*,74.9*,-62.6*
Cc1ccc(NC(=O)c2ccc(Cl)c(S(=O)(=O)NCC3CCCO3)c2)c(O)c1 (centres undefined),i,-0.9,641.3,i,.,.
CC(C)n1cnc2c(Nc3cccc(Cl)c3)nc(NCCCO)nc21,i,5.2,514.6,i,8.8,i
Cc1c(OCC(=O)NCCCN2CCCC2=O)ccc2c3c(c(=O)oc12)CCC3,i,8.9,244.4,i,36.1*,-30.3*
O=C(N/N=C/c1cccnc1)c1cc(-c2ccc(Cl)cc2)nc2ccccc12,i,30.1,964.9,i,.,.
O=[N+]([O-])c1ccc(-c2nc(-c3ccncc3)no2)cc1,i,6.9,287.6,i,26.0*,-36.4*
COC(=O)[C@]1(Cc2ccccc2)N[C@H](CN(C)C(=O)Nc2ccccc2)[C@@H]2C(=O)N(Cc3ccccc3)C(=O)[C@@H]21,.,43.4,159.9,.,.,.
C[N+](C)(C)CC(=O)N1CCN(c2ccc3ccccc3n2)CC1,i,6.9,199.9,8.73*,78.6*,-62.9*
COC(=O)c1ccc2c(=O)n(CCCN3CCOCC3)c(=S)[nH]c2c1,i,-2.6,333.8,i,23.7*,-39.8*
CCc1ccc(OCC(=O)N2CCN(c3ccccn3)CC2)c(Br)c1,i,0.6,329.7,i,.,.
CCn1cc(C(=O)OCC(=O)OC2CC(C)CCC2C(C)C)c(=O)c2ccc(C)nc21 (centres undefined),i,30.8,0.0,i,30.9*,i
O=[N+]([O-])c1ccc(OC(F)F)c(/C=N/n2cnnc2)c1,i,1.4,342.1,i,21.4*,-24*
CCN(CC)CCNC(=S)Nc1ccc2nc(N3CCN(C)CC3)cc(C)c2c1,i,10.2,160.4,i,45.1*,-24.1*
Cc1ccc(C(=O)CC(=O)c2ccccc2)cc1,i,6.9,159.7,i,.,.
CCN(Cc1ccncc1)C(=O)c1cc(COc2ccc(OC)cc2Cl)on1,i,-5.4,268.4,i,.,.
SMILES,CHT inh,VLA-4 inh,T cell HTS,CHT allo act,CHT activ conf,HEK293 MP dye
C=CCOC(=O)c1cn(CC)c2nc(C)ccc2c1=O,i,-4.3,i,10*,72.5*,-66.6*
N#Cc1ccc(C(=O)CSc2n[nH]c(=O)n2Cc2ccco2)cc1,i,0.0,198.9,i,.,.
Cc1cc(=O)[nH]c2c1c(C)nn2-c1ccccc1,i,-7.7,381.0,i,.,.
O=C(C1=NN[C@@H]2C(=O)N(Cc3ccccc3)C(=O)[C@H]12)c1ccc(F)cc1,i,0.6,606.8,i,.,.
CCOCCCNC(=O)CN1C(=O)NC(Cc2c[nH]c3ccccc23)C1=O (centres undefined),i,2.7,147.2,i,.,.
CN(C)S(=O)(=O)c1ccc(NC(=O)CCCNC(=O)c2ccc(Cl)cc2)cc1,i,25.2,187.8,i,.,.
O=C(COC(=O)c1cc(S(=O)(=O)N2CCCCC2)ccc1N1CCOCC1)c1ccc(F)cc1,i,21.4,331.4,i,.,.
COCC(=O)n1nc(NCc2ccc(OC)cc2)nc1NCc1ccc(OC)cc1,i,-48.1,136.4,i,10.1*,i
CCN(CC)CCCN(C(=O)c1ccc(Br)cc1)c1nc(-c2ccc(OC)cc2)cs1,i,10.9,183.9,i,.,.
CCN1CCN(c2cc(C)c3cc(NC(=S)NCc4cccs4)ccc3n2)CC1,i,-3.2,110.7,i,21.3*,-40.8*
CCOC(=O)C(Cc1ccccc1)NC(C)=O (centres undefined),i,-1.6,697.1,i,.,.
CCN1C(=O)c2ccccc2S(=O)(=O)c2ccc(C(=O)NCCCN(CC(C)C)CC(C)C)cc21,i,1.7,268.5,i,.,.
Cc1nc(SCC(=O)Nc2ccccc2Cl)oc1C,i,-5.8,230.6,i,.,.
CC1CCCC(NC(=S)Nc2cccc(S(=O)(=O)N(C)C)c2)C1C (centres undefined),i,-4.5,145.9,i,.,.
CN(CC(=O)Nc1sccc1C(N)=O)S(=O)(=O)c1ccc(Cl)cc1,.,-16.4,90.1,.,.,.
COc1ccc(N(CC(=O)Nc2ccc(C)cn2)S(=O)(=O)c2c(C)noc2C)cc1,i,6.2,999.1,6.59*,7.2,i
N#Cc1c(N)sc2c1CCN(CCc1ccccc1)C2,i,-19.7,310.5,i,30.5*,-41.3*
Cc1ccc(S(=O)(=O)N(C)C)cc1NC(=S)NC(=O)C12CC3CC(CC(C3)C1)C2,i,13.7,475.4,i,2.7,i
CCC(C)(C)n1nnnc1C(c1cccc(C#N)c1)N1CCN(c2cccc(C)c2C)CC1 (centres undefined),i,22.9,300.6,i,25.6*,i
